Results: ChEMBL document CHEMBL3046938, “Synthesis and fungicidal activity of novel 2-oxocycloalkylsulfonylureas” (J Agric Food Chem, 2005)
≈ marks a conversion by molar mass, not a printed value.

How the values were obtained:
[1] = system: Colletotrichum orbiculare; assay: Fungicidal activity against Colletotrichum orbiculare assessed as mycelial growth inhibition in potato dextrose agar at 24 +/- 0.5 degC; format: functional, organism-based
In short: (§1)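 Mycelium growth rate test. Compounds in acetone were mixed into PDA at 100, 50, 25, 12.5 and 6.25 μg/mL, fungus cakes were placed on the plates and grown at 24 ± 0.5 °C, with an acetone blank and three replicates. Inhibition rates were measured, and EC50 and EC90 were estimated by logit analysis.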

[2] = system: Pythium aphanidermatum; assay: Fungicidal activity against Pythium aphanidermatum assessed as mycelial growth inhibition in potato dextrose agar at 24 +/- 0.5 degC; format: functional, organism-based; in short: as §1
[3] = system: Fusarium oxysporum f. sp. vasinfectum; assay: Fungicidal activity against Fusarium oxysporum f. sp. vasinfectum assessed as mycelial growth inhibition in potato dextrose agar at 24 +/- 0.5 degC; format: functional, organism-based; in short: as §1
[4] = system: Rhizoctonia solani; assay: Fungicidal activity against Rhizoctonia solani assessed as mycelial growth inhibition in potato dextrose agar at 24 +/- 0.5 degC; format: functional, organism-based; in short: as §1
[5] = system: Botrytis cinerea; assay: Fungicidal activity against Botryotinia fuckeliana assessed as mycelial growth inhibition in potato dextrose agar at 24 +/- 0.5 degC; format: functional, organism-based; in short: as §1
[6] = system: Fusarium graminearum; assay: Fungicidal activity against Fusarium graminearum assessed as mycelial growth inhibition in potato dextrose agar at 24 +/- 0.5 degC; format: functional, organism-based; in short: as §1
[7] = system: Fusarium graminearum; assay: Fungicidal activity against Fusarium graminearum assessed as mycelial growth inhibition in potato dextrose agar at 50 ug/mL at 24 +/- 0.5 degC; format: functional
In short: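 Single-concentration screen against G. zeae by mycelium growth rate test. Compound in acetone was mixed into PDA at 50 μg/mL, fungus cakes were placed on the plates and grown at 24 ± 0.5 °C, with an acetone blank and three replicates. Percent inhibition was recorded.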

[8] = system: Verticillium dahliae; assay: Fungicidal activity against Verticillium dahliae assessed as mycelial growth inhibition in potato dextrose agar at 24 +/- 0.5 degC; format: functional, organism-based; in short: as §1

`O=C(Nc1cc(Cl)ccc1Cl)NS(=O)(=O)C1CCCCCCCCCCC1=O` (stereo not drawn) gave an EC50 [1] of 13.5 µg/mL (≈ 30.1 µM), an EC90 [1] of 64.3 µg/mL (≈ 143 µM) and an EC50 [2] of 16.7 µg/mL (≈ 37.1 µM). For the same compound, the EC90 [2] was 49.9 µg/mL (≈ 111 µM), the EC50 [3] was 19.5 µg/mL (≈ 43.5 µM) and the EC90 [3] was 53.8 µg/mL (≈ 120 µM). For the same compound, the EC50 [4] was 38.9 µg/mL (≈ 86.6 µM), the EC90 [4] was 106 µg/mL (≈ 235 µM) and the EC50 [5] was 7.8 µg/mL (≈ 17.4 µM). For the same compound, the EC90 [5] was 33.8 µg/mL (≈ 75.1 µM), the EC50 [6] was 31.5 µg/mL (≈ 70 µM) and the EC90 [6] was 169 µg/mL (≈ 377 µM). It also gave an inhibition at 50 µg/mL [7] of 81.6%, an EC50 [8] of 22 µg/mL (≈ 49 µM) and an EC90 [8] of 142 µg/mL (≈ 316 µM).

With `O=C(Nc1ccc(Cl)cc1)NS(=O)(=O)C1CCCCC1=O` (stereo not drawn) the inhibition at 50 µg/mL [7] was 18.1%.

With `Cc1cccc(NC(=O)NS(=O)(=O)C2CCCCCCCCCCC2=O)c1` (stereo not drawn) the inhibition at 50 µg/mL [7] was 34.5%.

In the case of `COC(=O)Nc1nc2ccccc2[nH]1` [CARBENDAZIM], the EC50 [1] is reported as 39.8 µg/mL (≈ 208 µM), the EC90 [1] is reported as 200 µg/mL (≈ 1040 µM) and the EC50 [2] is reported as 20.4 µg/mL (≈ 107 µM). It also gave an EC90 [2] of 75.9 µg/mL (≈ 397 µM), an EC50 [3] of 0.54 µg/mL (≈ 2.82 µM) and an EC90 [3] of 2.98 µg/mL (≈ 15.6 µM). The EC50 [4] was 1.41 µg/mL (≈ 7.37 µM), the EC90 [4] was 2.82 µg/mL (≈ 14.7 µM) and the EC50 [6] was 1.95 µg/mL (≈ 10.2 µM). For the same compound, the EC90 [6] was 4.46 µg/mL (≈ 23.3 µM), the EC50 [8] was 18.2 µg/mL (≈ 95.2 µM) and the EC90 [8] was 93.3 µg/mL (≈ 488 µM).

For `O=C1CCCCCCCCCCC1S(=O)(=O)Nc1ccc(Cl)cc1` (stereo not drawn), the EC50 [1] was 13.8 µg/mL (≈ 37 µM), the EC90 [1] was 54.8 µg/mL (≈ 147 µM) and the EC50 [2] was 17.6 µg/mL (≈ 47.3 µM). For the same compound, the EC90 [2] was 59.6 µg/mL (≈ 160 µM), the EC50 [3] was 24.6 µg/mL (≈ 66.1 µM) and the EC90 [3] was 293 µg/mL (≈ 788 µM). For the same compound, the EC50 [4] was 6.82 µg/mL (≈ 18.3 µM), the EC90 [4] was 57 µg/mL (≈ 153 µM) and the EC50 [5] was 7.62 µg/mL (≈ 20.5 µM). It also gave an EC90 [5] of 39 µg/mL (≈ 105 µM), an EC50 [6] of 30 µg/mL (≈ 80.8 µM) and an EC90 [6] of 414 µg/mL (≈ 1110 µM). The inhibition at 50 µg/mL [7] was 72.6%, the EC50 [8] was 10.2 µg/mL (≈ 27.5 µM) and the EC90 [8] was 55.3 µg/mL (≈ 149 µM).

`CC(C)c1cc(C(C)C)nc(NC(=O)NS(=O)(=O)C2CCCCCCCCCCC2=O)n1` (stereo not drawn) was tested, and the inhibition at 50 µg/mL [7] was 55.6%.

`O=C(Nc1ccc(Cl)c(Cl)c1)NS(=O)(=O)C1CCCCCCCCCCC1=O` (stereo not drawn) showed an inhibition at 50 µg/mL [7] of 55.6%.

`O=C(Nc1ccc(Cl)c(Cl)c1)NS(=O)(=O)C1CCCCCC1=O` (stereo not drawn) gave an inhibition at 50 µg/mL [7] of 18.1%.

With `Cc1ccc(NC(=O)NS(=O)(=O)C2CCCCC2=O)cc1` (stereo not drawn) the inhibition at 50 µg/mL [7] was 18.1%.

`CCCc1cc(CCC)nc(NC(=O)NS(=O)(=O)C2CCCCCCCCCCC2=O)n1` (stereo not drawn) was tested, and the inhibition at 50 µg/mL [7] was 34.5%.

Compound `Cc1ccnc(NC(=O)NS(=O)(=O)C2CCCCCCCCCCC2=O)n1` (stereo not drawn) has an inhibition at 50 µg/mL [7] of 18.1%.

Compound `O=C(Nc1cccc([N+](=O)[O-])c1)NS(=O)(=O)C1CCCCCCCCCCC1=O` (stereo not drawn) has an inhibition at 50 µg/mL [7] of 18.1%.

Compound `Cc1ccc(NC(=O)NS(=O)(=O)C2CCCCCC2=O)c(C)c1` (stereo not drawn) has an inhibition at 50 µg/mL [7] of 9.3%.

Compound `O=C(Nc1cccc(Cl)c1)NS(=O)(=O)C1CCCCCCCCCCC1=O` (stereo not drawn) has an inhibition at 50 µg/mL [7] of 42%.

Work on `O=C(Nc1ccccc1Cl)NS(=O)(=O)C1CCCCCCCCCCC1=O` (stereo not drawn) yielded an inhibition at 50 µg/mL [7] of 49%.

`Cc1cc(C)nc(NC(=O)NS(=O)(=O)C2CCCCCCCCCCC2=O)n1` (stereo not drawn) gave an inhibition at 50 µg/mL [7] of 18.1%.

`COc1cc(Cl)nc(NC(=O)NS(=O)(=O)C2CCCCCCCCCCC2=O)n1` (stereo not drawn) gave an inhibition at 50 µg/mL [7] of 34.5%.

`COc1cc(OC)nc(NC(=O)NS(=O)(=O)C2CCCCCCCCCCC2=O)n1` (stereo not drawn) gave an inhibition at 50 µg/mL [7] of 26.5%.

`O=C(Nc1cc(Cl)ccc1Cl)NS(=O)(=O)C1CCCCCC1=O` (stereo not drawn) showed an inhibition at 50 µg/mL [7] of 18.1%.

`COc1cc(OC)nc(NC(=O)NS(=O)(=O)C2CCCCCC2=O)n1` (stereo not drawn) was tested, and the inhibition at 50 µg/mL [7] was 18.1%.

For `O=C(Nc1ccc(Cl)c(Cl)c1)NS(=O)(=O)C1CCCCC1=O` (stereo not drawn), the inhibition at 50 µg/mL [7] was 18.1%.

With `O=C(Nc1ccc(F)cc1)NS(=O)(=O)C1CCCCCCCCCCC1=O` (stereo not drawn) the inhibition at 50 µg/mL [7] was 18.1%.

In the case of `Cc1ccc(NC(=O)NS(=O)(=O)C2CCCCCCCCCCC2=O)cc1C` (stereo not drawn), the EC50 [1] is reported as 30.4 µg/mL (≈ 74.5 µM), the EC90 [1] is reported as 105 µg/mL (≈ 256 µM) and the EC50 [2] is reported as 33.5 µg/mL (≈ 82.1 µM). The EC90 [2] was 124 µg/mL (≈ 303 µM), the EC50 [3] was 24 µg/mL (≈ 58.8 µM) and the EC90 [3] was 98 µg/mL (≈ 240 µM). For the same compound, the EC50 [4] was 112 µg/mL (≈ 274 µM), the EC90 [4] was 556 µg/mL (≈ 1360 µM) and the EC50 [5] was 9.57 µg/mL (≈ 23.4 µM). It also gave an EC90 [5] of 35.9 µg/mL (≈ 87.8 µM), an EC50 [6] of 39 µg/mL (≈ 95.5 µM) and an EC90 [6] of 176 µg/mL (≈ 431 µM). It also gave an inhibition at 50 µg/mL [7] of 77.3%, an EC50 [8] of 33.7 µg/mL (≈ 82.5 µM) and an EC90 [8] of 484 µg/mL (≈ 1180 µM).

`COc1cc(OC)nc(NC(=O)NS(=O)(=O)C2CCCCC2=O)n1` (stereo not drawn) gave an inhibition at 50 µg/mL [7] of 18.1%.

Compound `Cc1ccc(NC(=O)NS(=O)(=O)C2CCCCC2=O)c(C)c1` (stereo not drawn) has an inhibition at 50 µg/mL [7] of 26.5%.

For `O=C(Nc1cc(Cl)ccc1Cl)NS(=O)(=O)C1CCCCC1=O` (stereo not drawn), the inhibition at 50 µg/mL [7] was 26.5%.

With `O=C(Nc1ccc(Cl)cc1)NS(=O)(=O)C1CCCCCC1=O` (stereo not drawn) the inhibition at 50 µg/mL [7] was 18.1%.

`CC12CC1(C)C(=O)N(c1cc(Cl)cc(Cl)c1)C2=O` (stereo not drawn) [PROCYMIDONE] showed an EC90 [5] of 5.75 µg/mL (≈ 20.2 µM).

For `O=C(Nc1ccc(Cl)cc1)NS(=O)(=O)C1CCCCCCCCCCC1=O` (stereo not drawn), the inhibition at 50 µg/mL [7] was 49%.

For `CC(=O)c1ccc(NC(=O)NS(=O)(=O)C2CCCCCCCCCCC2=O)cc1` (stereo not drawn), the inhibition at 50 µg/mL [7] was 9.3%.

Compound `Cc1ccc(NC(=O)NS(=O)(=O)C2CCCCCCCCCCC2=O)cc1` (stereo not drawn) has an inhibition at 50 µg/mL [7] of 34.5%.

Compound `O=C(NC1CCCCCCCCCCC(=O)OCCC1)NS(=O)(=O)C1CCCCCCCCCCC1=O` (stereo not drawn) has an inhibition at 50 µg/mL [7] of 26.1%.

`Cc1ccc(NC(=O)NS(=O)(=O)C2CCCCCC2=O)cc1` (stereo not drawn) showed an inhibition at 50 µg/mL [7] of 18.1%.

`CCc1cc(CC)nc(NC(=O)NS(=O)(=O)C2CCCCCCCCCCC2=O)n1` (stereo not drawn) was tested, and the inhibition at 50 µg/mL [7] was 55.6%.

For `COc1ccc(NC(=O)NS(=O)(=O)C2CCCCCCCCCCC2=O)cc1` (stereo not drawn), the inhibition at 50 µg/mL [7] was 18.1%.
